Data as given in paper PMC6331712 (ChemistryOpen, 2019).

Tested on: not listed separately
Test: LogD7.4 determination from HPLC retention times with calibration curve
Type: physicochemical
Conditions: pH 7.4

Point of comparison: `CCOC(=O)Nc1ccc(SCc2ccc(-c3ccccc3)cc2)nc1N` [9 b, Ethyl-{6-[(1,1'-biphenyl-4-yl)methylthio]-2-aminopyridin-3-yl}carbamate], chromatographic logD 4.34. Against it:
- CCOC(=O)Nc1ccc(NCc2ccc(F)cc2)nc1N [Compound 1, Flupirtine, reference compound] — lower, 2.96
- Nc1nc(SCc2ccc(F)cc2)ccc1NC(=O)c1ccc(F)c(F)c1 [9 a, N-{2-A mino-6-[(4-fluorobenzyl)thio]pyridin-3-yl}-3,4-difluorobenzamide] — lower, 3.9

Same assay, conditions: pH 7.4; from HPLC retention factor and calibration curve

Point of comparison: `CCOC(=O)Nc1ccc(SCc2ccccn2)nc1N` [9 d, Ethyl-{2-amino-6-[(pyridin-2-ylmethylthio)pyridin-3-yl]}carbamate], “logD 7.4” value 2.62. Against it:
- CCOC(=O)Nc1ccc(SCCN2CCCCC2)nc1N [9 f] — lower, 2.04
- CCOC(=O)Nc1ccc(SCc2cc(OC)cc(OC)c2)nc1N [9 c, Ethyl-{2-amino-6-[(3 ,5-dimethoxybenzylthio)pyridin-3-yl]}carbamate] — higher, 3.61

Tested on: TAMH cells
Test: MTT cell viability assay, TAMH cells
Type: cell-based, mouse
Conditions: TAMH cells; MTT; 24 h exposure
How it was run: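 MTT viability read-out in TAMH (transgenic mouse hepatocyte) and HEP-G2 (human hepatoma) cell lines. LD50 was taken after 24 h of exposure. […] LD50 values are means with standard deviations of 4–5 independent determinations. The ratio uses the mean EC50 from a thallium-flux KV7.2/3 assay (30 min exposure, four-parameter logistic fit).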

With `CCOC(=O)Nc1ccc(SCCN2CCCCC2)nc1N` [9 f] the LD50 was greater than 500 µM.
`CCOC(=O)Nc1ccc(SCc2ccccn2)nc1N` [9 d, Ethyl-{2-amino-6-[(pyridin-2-ylmethylthio)pyridin-3-yl]}carbamate] showed an LD50 greater than 1000 µM.
`CCOC(=O)Nc1ccc(SCc2ccc(-c3ccccc3)cc2)nc1N` [9 b, Ethyl-{6-[(1,1'-biphenyl-4-yl)methylthio]-2-aminopyridin-3-yl}carbamate] showed an LD50 greater than 63 µM.
Molecule `CCOC(=O)Nc1ccc(SCc2cc(OC)cc(OC)c2)nc1N` [9 c, Ethyl-{2-amino-6-[(3 ,5-dimethoxybenzylthio)pyridin-3-yl]}carbamate] has an LD50 greater than 250 µM.
`Nc1nc(SCc2ccc(F)cc2)ccc1NC(=O)c1ccc(F)c(F)c1` [9 a, N-{2-A mino-6-[(4-fluorobenzyl)thio]pyridin-3-yl}-3,4-difluorobenzamide] showed an LD50 greater than 30 µM.

For `CCOC(=O)Nc1ccc(NCc2ccc(F)cc2)nc1N` [Compound 1, Flupirtine, reference compound], the LD50 was 487 ± 51 µM.

Same assay, conditions: TAMH cells; MTT; 48 h exposure

Point of comparison: `CCOC(=O)Nc1ccc(SCc2ccc(-c3ccccc3)cc2)nc1N` [9 b, Ethyl-{6-[(1,1'-biphenyl-4-yl)methylthio]-2-aminopyridin-3-yl}carbamate], LD25 14 ± 13 µM. Against it:
- CCOC(=O)Nc1ccc(NCc2ccc(F)cc2)nc1N [Compound 1, Flupirtine, reference compound] — 7.4-fold higher, 103 ± 47 µM
- Nc1nc(SCc2ccc(F)cc2)ccc1NC(=O)c1ccc(F)c(F)c1 [9 a, N-{2-A mino-6-[(4-fluorobenzyl)thio]pyridin-3-yl}-3,4-difluorobenzamide] — within error, 13 ± 04 µM

Same assay, conditions: average LD25 (48 h, TAMH) divided by average EC50 (KV7.2/3)

Point of comparison: `CCOC(=O)Nc1ccc(NCc2ccc(F)cc2)nc1N` [Compound 1, Flupirtine, reference compound], “Tox./Act. (toxicity/activity ratio, safety index)” value 112. Against it:
- CCOC(=O)Nc1ccc(SCc2ccc(-c3ccccc3)cc2)nc1N [9 b, Ethyl-{6-[(1,1'-biphenyl-4-yl)methylthio]-2-aminopyridin-3-yl}carbamate] — lower, 55
- Nc1nc(SCc2ccc(F)cc2)ccc1NC(=O)c1ccc(F)c(F)c1 [9 a, N-{2-A mino-6-[(4-fluorobenzyl)thio]pyridin-3-yl}-3,4-difluorobenzamide] — lower, 50

Tested on: HEP‐G2 cells
Test: MTT cell viability assay, HEP-G2 cells
Type: cell-based, human
Conditions: HEP‐G2 cells; MTT; 24 h exposure

`CCOC(=O)Nc1ccc(SCCN2CCCCC2)nc1N` [9 f] gave an LD50 greater than 500 µM.
Work on `CCOC(=O)Nc1ccc(SCc2ccc(-c3ccccc3)cc2)nc1N` [9 b, Ethyl-{6-[(1,1'-biphenyl-4-yl)methylthio]-2-aminopyridin-3-yl}carbamate] yielded an LD50 greater than 250 µM.

Point of comparison: `CCOC(=O)Nc1ccc(NCc2ccc(F)cc2)nc1N` [Compound 1, Flupirtine, reference compound], LD50 547 ± 111 µM. Against it:
- CCOC(=O)Nc1ccc(SCc2ccccn2)nc1N [9 d, Ethyl-{2-amino-6-[(pyridin-2-ylmethylthio)pyridin-3-yl]}carbamate] — 1.5-fold higher, 831 ± 149 µM
- CCOC(=O)Nc1ccc(SCc2cc(OC)cc(OC)c2)nc1N [9 c, Ethyl-{2-amino-6-[(3 ,5-dimethoxybenzylthio)pyridin-3-yl]}carbamate] — 4.1-fold lower, 134 ± 22 µM
- Nc1nc(SCc2ccc(F)cc2)ccc1NC(=O)c1ccc(F)c(F)c1 [9 a, N-{2-A mino-6-[(4-fluorobenzyl)thio]pyridin-3-yl}-3,4-difluorobenzamide] — 68-fold lower, 8 ± 3 µM

Same assay, conditions: HEP‐G2 cells; MTT; 48 h exposure

Point of comparison: `Nc1nc(SCc2ccc(F)cc2)ccc1NC(=O)c1ccc(F)c(F)c1` [9 a, N-{2-A mino-6-[(4-fluorobenzyl)thio]pyridin-3-yl}-3,4-difluorobenzamide], LD25 4 ± 1 µM. Against it:
- CCOC(=O)Nc1ccc(NCc2ccc(F)cc2)nc1N [Compound 1, Flupirtine, reference compound] — 18-fold higher, 74 ± 40 µM

Same assay, conditions: average LD25 (48 h, HEP‐G2) divided by average EC50 (KV7.2/3)

Point of comparison: `Nc1nc(SCc2ccc(F)cc2)ccc1NC(=O)c1ccc(F)c(F)c1` [9 a, N-{2-A mino-6-[(4-fluorobenzyl)thio]pyridin-3-yl}-3,4-difluorobenzamide], “Tox./Act. (toxicity/activity ratio, safety index)” value 15. Against it:
- CCOC(=O)Nc1ccc(NCc2ccc(F)cc2)nc1N [Compound 1, Flupirtine, reference compound] — higher, 81

Biological target: KV7.2/KV7.3 channel (Homo sapiens, UniProt O43525+O43526)
Test: not given
Type: cell-based
Conditions: not given

Sequence of KV7.2/KV7.3 channel (O43525 whole entry): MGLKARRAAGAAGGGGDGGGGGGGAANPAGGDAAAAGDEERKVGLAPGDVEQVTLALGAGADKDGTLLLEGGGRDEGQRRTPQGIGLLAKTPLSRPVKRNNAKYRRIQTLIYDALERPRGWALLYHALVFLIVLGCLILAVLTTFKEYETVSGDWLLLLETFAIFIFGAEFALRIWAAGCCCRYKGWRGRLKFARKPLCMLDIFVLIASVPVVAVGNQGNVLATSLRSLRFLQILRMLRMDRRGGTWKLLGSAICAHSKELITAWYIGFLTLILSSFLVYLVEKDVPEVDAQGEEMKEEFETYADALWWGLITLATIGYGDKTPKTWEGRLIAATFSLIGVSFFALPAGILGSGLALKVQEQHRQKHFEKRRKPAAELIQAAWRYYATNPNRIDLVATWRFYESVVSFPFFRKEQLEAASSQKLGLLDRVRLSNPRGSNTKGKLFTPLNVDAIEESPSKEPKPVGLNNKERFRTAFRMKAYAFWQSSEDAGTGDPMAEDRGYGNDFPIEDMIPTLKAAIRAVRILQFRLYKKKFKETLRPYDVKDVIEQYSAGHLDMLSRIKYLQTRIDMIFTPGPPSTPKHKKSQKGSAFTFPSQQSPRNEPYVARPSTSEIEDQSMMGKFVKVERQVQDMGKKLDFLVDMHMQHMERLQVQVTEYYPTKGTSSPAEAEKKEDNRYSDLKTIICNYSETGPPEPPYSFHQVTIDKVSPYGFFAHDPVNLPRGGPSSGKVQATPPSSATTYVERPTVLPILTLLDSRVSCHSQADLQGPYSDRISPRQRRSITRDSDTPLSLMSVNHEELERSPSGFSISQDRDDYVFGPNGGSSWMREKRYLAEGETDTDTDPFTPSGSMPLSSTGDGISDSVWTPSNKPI
Sequence of KV7.2/KV7.3 channel (O43526 whole entry): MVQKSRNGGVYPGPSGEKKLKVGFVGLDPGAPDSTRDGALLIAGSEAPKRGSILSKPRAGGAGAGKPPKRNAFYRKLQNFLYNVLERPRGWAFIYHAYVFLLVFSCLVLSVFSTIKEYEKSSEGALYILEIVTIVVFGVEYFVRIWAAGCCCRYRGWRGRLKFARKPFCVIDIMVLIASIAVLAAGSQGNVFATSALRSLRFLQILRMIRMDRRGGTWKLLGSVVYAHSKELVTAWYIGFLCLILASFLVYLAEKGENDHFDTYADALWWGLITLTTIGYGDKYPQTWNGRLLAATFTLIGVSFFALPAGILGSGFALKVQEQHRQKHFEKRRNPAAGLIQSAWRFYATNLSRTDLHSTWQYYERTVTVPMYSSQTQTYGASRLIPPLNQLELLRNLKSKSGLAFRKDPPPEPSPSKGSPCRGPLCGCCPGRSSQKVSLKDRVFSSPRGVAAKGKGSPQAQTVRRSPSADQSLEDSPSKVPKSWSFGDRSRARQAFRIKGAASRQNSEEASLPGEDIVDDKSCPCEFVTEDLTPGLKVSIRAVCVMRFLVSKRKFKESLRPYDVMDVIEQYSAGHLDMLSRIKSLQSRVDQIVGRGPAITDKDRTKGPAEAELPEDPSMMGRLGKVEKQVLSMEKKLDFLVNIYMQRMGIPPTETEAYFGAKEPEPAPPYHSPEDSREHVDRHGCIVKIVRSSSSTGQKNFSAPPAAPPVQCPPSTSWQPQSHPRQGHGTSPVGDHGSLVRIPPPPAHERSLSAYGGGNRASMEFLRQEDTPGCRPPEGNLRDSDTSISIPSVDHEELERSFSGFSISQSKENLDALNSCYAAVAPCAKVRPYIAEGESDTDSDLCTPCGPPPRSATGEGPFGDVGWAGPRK

Point of comparison: `CCOC(=O)Nc1ccc(SCc2ccc(-c3ccccc3)cc2)nc1N` [9 b, Ethyl-{6-[(1,1'-biphenyl-4-yl)methylthio]-2-aminopyridin-3-yl}carbamate], EC50 253 ± 42 nM. Against it:
- CCOC(=O)Nc1ccc(NCc2ccc(F)cc2)nc1N [Compound 1, Flupirtine, reference compound] — 3.6-fold higher, 918 ± 99 nM
- Nc1nc(SCc2ccc(F)cc2)ccc1NC(=O)c1ccc(F)c(F)c1 [9 a, N-{2-A mino-6-[(4-fluorobenzyl)thio]pyridin-3-yl}-3,4-difluorobenzamide] — within error, 260 ± 82 nM

Same assay, conditions: HEK293

Point of comparison: `CCOC(=O)Nc1ccc(SCc2ccc(-c3ccccc3)cc2)nc1N` [9 b, Ethyl-{6-[(1,1'-biphenyl-4-yl)methylthio]-2-aminopyridin-3-yl}carbamate], Emax 69 ± 9%. Against it:
- CCOC(=O)Nc1ccc(NCc2ccc(F)cc2)nc1N [Compound 1, Flupirtine, reference compound] — higher, 100%
- Nc1nc(SCc2ccc(F)cc2)ccc1NC(=O)c1ccc(F)c(F)c1 [9 a, N-{2-A mino-6-[(4-fluorobenzyl)thio]pyridin-3-yl}-3,4-difluorobenzamide] — within error, 100 ± 23%

Same assay, conditions: thallium flux assay; compared with 1

With `CCOC(=O)Nc1ccc(SCc2ccc(-c3ccccc3)cc2)nc1N` [9 b, Ethyl-{6-[(1,1'-biphenyl-4-yl)methylthio]-2-aminopyridin-3-yl}carbamate] the “KV7.2/KV7.3 channel opening activity (in words)” value was “as active as the marketed drug 1”.
In the case of `Nc1nc(SCc2ccc(F)cc2)ccc1NC(=O)c1ccc(F)c(F)c1` [9 a, N-{2-A mino-6-[(4-fluorobenzyl)thio]pyridin-3-yl}-3,4-difluorobenzamide], the “KV7.2/KV7.3 channel opening activity (in words)” value is reported as “as active as the marketed drug 1”.

Tested on: not listed separately
Test: Anodic peak potential by cyclic voltammetry
Type: physicochemical
Conditions: 1.0 mM compound in 100 mM TRIS‐buffer (pH 7.4)

Point of comparison: `Nc1nc(SCc2ccc(F)cc2)ccc1NC(=O)c1ccc(F)c(F)c1` [9 a, N-{2-A mino-6-[(4-fluorobenzyl)thio]pyridin-3-yl}-3,4-difluorobenzamide], “Anodic peak potential E pa” value 442 mV. Against it:
- CCOC(=O)Nc1ccc(SCCN2CCCCC2)nc1N [9 f] — higher, 573 mV
- CCOC(=O)Nc1ccc(SCc2ccccn2)nc1N [9 d, Ethyl-{2-amino-6-[(pyridin-2-ylmethylthio)pyridin-3-yl]}carbamate] — higher, 499 mV
- CCOC(=O)Nc1ccc(NCc2ccc(F)cc2)nc1N [Compound 1, Flupirtine, reference compound] — lower, 350 mV
- CCOC(=O)Nc1ccc(SCc2ccc(-c3ccccc3)cc2)nc1N [9 b, Ethyl-{6-[(1,1'-biphenyl-4-yl)methylthio]-2-aminopyridin-3-yl}carbamate] — higher, 452 mV
- CCOC(=O)Nc1ccc(SCc2cc(OC)cc(OC)c2)nc1N [9 c, Ethyl-{2-amino-6-[(3 ,5-dimethoxybenzylthio)pyridin-3-yl]}carbamate] — higher, 450 mV
